According to ChEMBL document CHEMBL1138496, “Synthesis and evaluation of a novel indoledione class of long chain fatty acid elongase 6 (ELOVL6) inhibitors” (J Med Chem, 2009):

Experiments:
[1] = molecular target: T1, Very long chain fatty acid elongase 6 (Homo sapiens, UniProt Q9H5J4); assay: Inhibition of human ELOVL6 expressed in african green monkey COS7 cells assessed as palmitoyl-CoA elongation; format: cell-based, COS-7
T1 sequence (Q9H5J4 whole entry): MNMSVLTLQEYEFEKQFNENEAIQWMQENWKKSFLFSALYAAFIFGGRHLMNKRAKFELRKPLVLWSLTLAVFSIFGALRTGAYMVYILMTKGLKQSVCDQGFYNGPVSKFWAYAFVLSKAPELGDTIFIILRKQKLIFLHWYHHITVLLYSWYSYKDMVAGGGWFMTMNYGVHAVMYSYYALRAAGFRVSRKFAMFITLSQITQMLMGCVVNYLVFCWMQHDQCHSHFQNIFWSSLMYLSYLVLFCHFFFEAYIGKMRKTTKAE
Procedure, shortened: (§1)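 IC50 against each ELOVL subtype, each with its own fatty acyl-CoA substrate. Human ELOVL6 used palmitoyl-CoA elongation. Radioactive ELOVL6 products were detected with recombinant histidine-tagged ACBP as a probe. Values are mean ± SE, n ≥ 3.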

[2] = molecular target: T2, Very long chain fatty acid elongase 3 (Homo sapiens, UniProt Q9HB03); assay: Inhibition of human ELOVL3 expressed in african green monkey COS7 cells assessed as stearoyl-CoA elongation; format: cell-based, COS-7; procedure, shortened: as §1
T2 sequence (Q9HB03 whole entry): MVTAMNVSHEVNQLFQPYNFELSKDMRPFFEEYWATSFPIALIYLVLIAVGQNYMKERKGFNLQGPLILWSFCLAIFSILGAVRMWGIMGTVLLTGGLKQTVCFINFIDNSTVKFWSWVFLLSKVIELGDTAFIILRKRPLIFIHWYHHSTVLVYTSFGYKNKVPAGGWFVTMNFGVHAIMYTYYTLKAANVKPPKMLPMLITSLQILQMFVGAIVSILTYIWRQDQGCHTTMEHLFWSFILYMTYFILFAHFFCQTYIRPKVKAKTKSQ

[3] = Plasma concentration in mouse at 10 mg/kg, po after 2 hrs; format: ADME, organism-based; parameters: dose 10 mg/kg, route oral
[4] = Plasma concentration in mouse at 1 mg/kg, po after 4 hrs; format: ADME, organism-based; parameters: dose 1 mg/kg, route oral
Procedure, shortened: (§2)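 Compound was given orally at 1 mg/kg to mice. Plasma levels were sampled at 2, 4, 8 and 24 h. Values are the mean of n = 3 animals.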

[5] = molecular target: T3, Very long chain fatty acid elongase 1 (Homo sapiens, UniProt Q9BW60); assay: Inhibition of human ELOVL1 expressed in african green monkey COS7 cells; format: cell-based, COS-7; procedure, shortened: as §1
T3 sequence (Q9BW60 whole entry): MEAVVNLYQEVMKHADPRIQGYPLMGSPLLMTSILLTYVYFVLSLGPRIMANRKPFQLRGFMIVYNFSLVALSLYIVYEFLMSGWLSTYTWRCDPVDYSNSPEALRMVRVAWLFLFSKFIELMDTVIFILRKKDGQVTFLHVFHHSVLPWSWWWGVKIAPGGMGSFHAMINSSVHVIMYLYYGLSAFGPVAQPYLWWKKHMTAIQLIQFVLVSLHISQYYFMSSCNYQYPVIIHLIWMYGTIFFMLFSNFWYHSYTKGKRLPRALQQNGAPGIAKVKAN

[6] = molecular target: T4, Very long chain fatty acid elongase 3 (Mus musculus, UniProt O35949); assay: Inhibition of mouse ELOVL3 expressed in african green monkey COS7 cells; format: cell-based, COS-7; procedure, shortened: as §1
T4 sequence (O35949 whole entry): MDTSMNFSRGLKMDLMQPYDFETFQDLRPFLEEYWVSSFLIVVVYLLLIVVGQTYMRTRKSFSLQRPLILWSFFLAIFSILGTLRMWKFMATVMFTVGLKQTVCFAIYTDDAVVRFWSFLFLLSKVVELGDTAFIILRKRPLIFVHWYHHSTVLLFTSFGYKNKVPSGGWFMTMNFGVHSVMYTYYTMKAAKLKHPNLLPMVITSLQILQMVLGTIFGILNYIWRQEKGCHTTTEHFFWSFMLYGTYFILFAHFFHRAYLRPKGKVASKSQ

[7] = Plasma concentration in mouse at 1 mg/kg, po after 8 hrs; format: ADME, organism-based; parameters: dose 1 mg/kg, route oral; procedure, shortened: as §2
[8] = molecular target: T5, Very long chain fatty acid elongase 2 (Homo sapiens, UniProt Q9NXB9); assay: Inhibition of human ELOVL2 expressed in african green monkey COS7 cells; format: cell-based, COS-7; procedure, shortened: as §1
T5 sequence (Q9NXB9 whole entry): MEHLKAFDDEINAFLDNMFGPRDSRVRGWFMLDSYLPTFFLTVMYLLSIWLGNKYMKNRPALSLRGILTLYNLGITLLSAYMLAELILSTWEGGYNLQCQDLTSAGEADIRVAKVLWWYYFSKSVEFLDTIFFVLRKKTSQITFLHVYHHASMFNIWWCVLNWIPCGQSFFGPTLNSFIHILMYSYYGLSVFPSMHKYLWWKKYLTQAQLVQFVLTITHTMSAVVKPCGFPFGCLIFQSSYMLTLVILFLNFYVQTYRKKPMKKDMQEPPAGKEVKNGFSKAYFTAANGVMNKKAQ

[9] = system: Mus musculus; assay: Inhibition of ELOVL6 activity in po dosed C57BL/6J mouse liver assessed as […] administered 1 hr before [1-14C]palmitic acid measured after 2 hrs; format: functional, organism-based
[10] = molecular target: T6, Very long chain fatty acid elongase 6 (Mus musculus, UniProt Q920L5); assay: Inhibition of mouse ELOVL6 expressed in african green monkey COS7 cells; format: cell-based, COS-7; procedure, shortened: as §1
T6 sequence (Q920L5 whole entry): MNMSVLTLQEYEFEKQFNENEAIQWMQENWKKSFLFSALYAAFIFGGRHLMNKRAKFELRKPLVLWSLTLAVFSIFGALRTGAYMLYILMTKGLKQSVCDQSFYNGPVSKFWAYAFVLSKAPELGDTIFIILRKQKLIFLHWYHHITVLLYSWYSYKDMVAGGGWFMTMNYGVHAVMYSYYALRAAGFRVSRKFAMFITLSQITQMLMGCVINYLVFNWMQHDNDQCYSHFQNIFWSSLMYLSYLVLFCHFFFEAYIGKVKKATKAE

[11] = Plasma concentration in mouse at 1 mg/kg, po after 2 hrs; format: ADME, organism-based; parameters: dose 1 mg/kg, route oral; procedure, shortened: as §2
[12] = molecular target: T7, Very long chain fatty acid elongase 5 (Homo sapiens, UniProt Q9NYP7); assay: Inhibition of human ELOVL5 expressed in african green monkey COS7 cells; format: cell-based, COS-7; procedure, shortened: as §1
T7 sequence (Q9NYP7 whole entry): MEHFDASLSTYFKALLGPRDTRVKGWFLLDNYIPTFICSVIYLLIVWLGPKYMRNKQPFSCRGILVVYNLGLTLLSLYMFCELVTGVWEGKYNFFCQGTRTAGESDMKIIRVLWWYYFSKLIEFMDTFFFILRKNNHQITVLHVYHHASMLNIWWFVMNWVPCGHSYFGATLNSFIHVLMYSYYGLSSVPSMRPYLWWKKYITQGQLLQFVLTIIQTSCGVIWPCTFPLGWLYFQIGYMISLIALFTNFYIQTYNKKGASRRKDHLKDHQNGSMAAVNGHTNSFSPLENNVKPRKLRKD

[13] = Plasma concentration in mouse at 1 mg/kg, po after 24 hrs; format: ADME, organism-based; parameters: dose 1 mg/kg, route oral; procedure, shortened: as §2
[14] = Drug level in mouse liver at 10 mg/kg, po after 2 hrs; format: ADME, organism-based; parameters: dose 10 mg/kg, route oral; conditions: read-out: Drug uptake

IC50 [1] [nM] | IC50 [2] [nM] | Compound | other results
> 10000 |  | CC(C)c1[nH]n(-c2ccccc2)c(=O)c1C1(C(F)(F)F)C(=O)N(c2ccccc2)C2=C1C(=O)CC(C)(C)C2 (stereo unspecified) | 
 | 59 | Cc1[nH]n(-c2ccc(C(C)C)cc2)c(=O)c1C1(C(F)(F)F)C(=O)N(c2ccccc2)C2=C1C(=O)CC(C)(C)C2 (stereo unspecified) | 
 | 503 | COc1ccc(-n2[nH]c(C)c(C3(C(F)(F)F)C(=O)N(c4ccccc4)C4=C3C(=O)CC(C)(C)C4)c2=O)cc1 (stereo unspecified) | 
> 10000 |  | Cc1[nH]n(C(C)C)c(=O)c1C1(C(F)(F)F)C(=O)N(c2ccccc2)C2=C1C(=O)CC(C)(C)C2 (stereo unspecified) | 
 | 375 | Cc1ccc(-n2[nH]c(C)c(C3(C(F)(F)F)C(=O)N(c4ccccc4)C4=C3C(=O)CC(C)(C)C4)c2=O)cc1 (stereo unspecified) | 
704 |  | Cc1[nH]n(-c2ccccc2)c(=O)c1C1(C(F)(F)F)C(=O)N(c2ccccc2)C2=C1C(=O)CC(C)C2 (stereo unspecified) | 
 | 221 | Cc1[nH]n(-c2ccc(Cl)cc2)c(=O)c1C1(C(F)(F)F)C(=O)N(c2ccccc2)C2=C1C(=O)CC(C)(C)C2 (stereo unspecified) | 
 | 1100 | Cc1[nH]n(-c2ccc(C#N)cc2)c(=O)c1C1(C(F)(F)F)C(=O)N(c2ccccc2)C2=C1C(=O)CC(C)(C)C2 (stereo unspecified) | 
123 |  | Cc1[nH]n(-c2ccccc2)c(=O)c1C1(C(F)(F)F)C(=O)N(c2ccccc2)C2=C1C(=O)CC1(CCC1)C2 (stereo unspecified) | 
> 10000 |  | Cc1[nH]n(C2CCCCC2)c(=O)c1C1(C(F)(F)F)C(=O)N(c2ccccc2)C2=C1C(=O)CC(C)(C)C2 (stereo unspecified) | 
2020 |  | Cc1[nH]n(C)c(=O)c1C1(C(F)(F)F)C(=O)N(c2ccccc2)C2=C1C(=O)CC(C)(C)C2 (stereo unspecified) | 
4500 |  | Cc1[nH]n(-c2ccccc2)c(=O)c1C1(C(F)(F)F)C(=O)N(c2ccccc2)C2=C1C(=O)CCC2 (stereo unspecified) | 
6260 |  | Cc1[nH]n(-c2ccccc2)c(=O)c1C1(C(F)(F)F)C(=O)N(c2ccccc2)C2=C1C(=O)CC(c1ccccc1)C2 (stereo unspecified) | 
 | 337 | Cc1[nH]n(-c2ccc(OC(F)(F)F)cc2)c(=O)c1C1(C(F)(F)F)C(=O)N(c2ccccc2)C2=C1C(=O)CC(C)(C)C2 (stereo unspecified) | concentration at 2 h [3]: 30 µM; concentration at 4 h [4]: 2.8 µM; IC50 [5]: > 10000 nM; IC50 [6]: 194 nM; concentration at 8 h [7]: 1.4 µM; IC50 [8]: > 10000 nM; Activity [9]: Dose-dependent effect; IC50 [10]: 31 nM; concentration at 2 h [11]: 3.4 µM; IC50 [12]: > 10000 nM; concentration at 24 h [13]: 0.4 µM; concentration at 2 h [14]: 50 µM
